# Test results published in ChEMBL document CHEMBL2331081, “Fragment-based drug design and identification of HJC0123, a novel orally bioavailable STAT3 inhibitor for cancer therapy” (Eur J Med Chem, 2013).
# Calls of active or inactive are those of the source. The calls are words filed in the database; no cut-off is given here.
# Legend:
# PANC-1 = experiment: CYtotoxicity against human PANC1 cells by MTS assay; format: functional, cell-based
# In short: (§1)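 Cells seeded at 2×10^3/well, exposed to DMSO or 0.01, 0.1, 1, 5, 10 and 100 μM compound for 72 h. MTS reagent added, then OD at 550 nm read after 1 h at 37 °C. Quadruplicate wells per concentration.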
# MCF7 = experiment: CYtotoxicity against ER-positive human MCF7 cells by MTS assay; format: functional, cell-based; in short: as §1
# ASPC1 = experiment: CYtotoxicity against human AsPC1 cells by MTS assay; format: functional, cell-based; in short: as §1
# MDA-MB-231 [1] = experiment: CYtotoxicity against ER-negative human MDA-MB-231 cells by MTS assay; format: functional, cell-based; in short: as §1
# [2] = biological target: Signal transducer and activator of transcription 3 (Homo sapiens) (UniProt P40763); experiment: Inhibition of STAT3 promoter activity in human MDA-MB-231 cells at 5 uM after 24 hrs by luciferase reporter gene assay relative to control; format: cell-based
# In short: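 MDA-MB-231 cells seeded at 5×10^4/well in RPMI-1640 with 10% FBS and were transiently transfected 4 h after plating. Each well received 0.5 μg DNA: pSTAT3-Luc (95%) and renilla control vector (5%). Compound was added 5 h post-transfection for 24 h. Read-out is dual luciferase, as firefly/renilla ratio relative to DMSO control. Triplicate wells; representative of ≥3 independent experiments.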
# MDA-MB-231 [3] = experiment: Cell cycle arrest in human MDA-MB-231 cells assessed as accumulation at G0/G1 phase at 5 uM after 24 hrs by flow cytometry (reference value: 53.6 %); format: functional
# MDA-MB-231 [4] = experiment: Antiproliferative activity against human MDA-MB-231 cells assessed as change in cell morphology after 48 hrs by light microscopy; format: functional, cell-based
# MDA-MB-231 [5] = experiment: Induction of apoptosis in human MDA-MB-231 cells assessed as early apoptotic cells at 2.5 uM after 48 hrs by annexin V-based flow cytometry (reference value: 4.16 %); format: functional
# MDA-MB-231 [6] = experiment: Cell cycle arrest in human MDA-MB-231 cells assessed as accumulation at G2/M phase at 1 uM after 24 hrs by flow cytometry (reference value: 25.1 %); format: functional
# MDA-MB-231 [7] = experiment: Cell cycle arrest in human MDA-MB-231 cells assessed as accumulation at G2/M phase at 5 uM after 24 hrs by flow cytometry (reference value: 25.1 %); format: functional
# MDA-MB-231 [8] = experiment: Induction of apoptosis in human MDA-MB-231 cells assessed as late apoptotic cells at 5 uM after 48 hrs by annexin V-based flow cytometry (reference value: 4.98 %); format: functional
# MDA-MB-231 [9] = experiment: Induction of apoptosis in human MDA-MB-231 cells assessed as caspase-3 cleavage at 5 uM after 24 to 48 hrs by Western blot analysis; format: functional, cell-based
# In short: (§2)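 Whole-cell lysates of treated MDA-MB-231 cells; 40 µg protein per lane run on 10% SDS-PAGE and transferred to nitrocellulose. Blocked in 5% milk/1% Tween 20 in TBS. Probed for pSTAT3-Y705 (1:3000), STAT3 (1:2000) and cleaved caspase-3 (1:2000), with β-actin as loading reference. Secondary antibody at 1:4000, ECL detection.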
# MDA-MB-231 [10] = experiment: Induction of apoptosis in human MDA-MB-231 cells assessed as dead cells at 1 uM after 48 hrs by annexin V-based flow cytometry (reference value: 0.24 %); format: functional
# MDA-MB-231 [11] = experiment: Induction of apoptosis in human MDA-MB-231 cells assessed as dead cells at 5 uM after 48 hrs by annexin V-based flow cytometry (reference value: 0.24 %); format: functional
# MDA-MB-231 [12] = experiment: Cell cycle arrest in human MDA-MB-231 cells assessed as accumulation at S phase at 1 uM after 24 hrs by flow cytometry (reference value: 16.7 %); format: functional
# MDA-MB-231 [13] = experiment: Antitumor activity against human MDA-MB-231 cells xenografted in immunodeficient nude mouse assessed as reduction in tumor volume at 50 mg/kg, po administered 5 days a week; format: functional, organism-based; set-up: dose 50 mg/kg
# In short: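 Female nude mice aged 4–6 weeks were used, housed in a barrier unit. Each mouse received 2.5×10^6 fresh MDA-MB-231 cells in 100 µL PBS into the 3rd mammary fat pad (orthotopic). Mice were randomized into 2 groups of 6–7. Oral dosing or vehicle (50% DMSO/50% PEG) started once tumors reached 200 mm³. Tumor volume measured daily, calculated as 0.5×L×W².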
# MDA-MB-231 [14] = experiment: Cell cycle arrest in human MDA-MB-231 cells assessed as accumulation at S phase at 5 uM after 24 hrs by flow cytometry (reference value: 16.7 %); format: functional
# [15] = biological target: Signal transducer and activator of transcription 3 (Homo sapiens) (UniProt P40763); experiment: Inhibition of STAT3 phosphorylation at Tyr-705 in human MDA-MB-231 cells at 5 uM after 24 hrs by Western blot analysis; format: cell-based; in short: as §2
# MDA-MB-231 [16] = experiment: Cell cycle arrest in human MDA-MB-231 cells assessed as accumulation at S phase after 24 hrs by flow cytometry; format: functional, cell-based
# MDA-MB-231 [17] = experiment: Cell cycle arrest in human MDA-MB-231 cells assessed as accumulation at G0/G1 phase at 1 uM after 24 hrs by flow cytometry (reference value: 53.6 %); format: functional
# MDA-MB-231 [18] = experiment: Induction of apoptosis in human MDA-MB-231 cells assessed as late apoptotic cells at 2.5 uM after 48 hrs by annexin V-based flow cytometry (reference value: 4.98 %); format: functional
# Mus musculus = experiment: Toxicity in human MDA-MB-231 cells xenografted immunodeficient nude mouse assessed as change in body weight at 50 mg/kg, po; conditions: in vivo
# MDA-MB-231 [19] = experiment: Induction of apoptosis in human MDA-MB-231 cells assessed as early apoptotic cells at 1 uM after 48 hrs by annexin V-based flow cytometry (reference value: 4.16 %); format: functional
# MDA-MB-231 [20] = experiment: Cell cycle arrest in human MDA-MB-231 cells assessed as accumulation at G2/M phase at 2.5 uM after 24 hrs by flow cytometry (reference value: 25.1 %); format: functional
# [21] = biological target: Signal transducer and activator of transcription 3 (Homo sapiens) (UniProt P40763); experiment: Inhibition of total STAT3 protein expression in human MDA-MB-231 cells at 5 uM after 24 hrs by Western blot analysis; format: cell-based; in short: as §2
# MDA-MB-231 [22] = experiment: Induction of apoptosis in human MDA-MB-231 cells assessed as dead cells at 2.5 uM after 48 hrs by annexin V-based flow cytometry (reference value: 0.24 %); format: functional
# MDA-MB-231 [23] = experiment: Induction of apoptosis in human MDA-MB-231 cells assessed as viable cells at 1 uM after 48 hrs by annexin V-based flow cytometry (reference value: 90.62 %); format: functional; conditions: MDA-MB-231, 48 h, read-out: Activity
# [24] = biological target: Signal transducer and activator of transcription 3 (Homo sapiens) (UniProt P40763); experiment: Inhibition of total STAT3 protein expression in human MDA-MB-231 cells at 5 uM after 48 hrs by Western blot analysis; format: cell-based; in short: as §2
# MDA-MB-231 [25] = experiment: Induction of apoptosis in human MDA-MB-231 cells assessed as viable cells at 2.5 uM after 48 hrs by annexin V-based flow cytometry (reference value: 90.62 %); format: functional; conditions: MDA-MB-231, 48 h, read-out: Activity
# MDA-MB-231 [26] = experiment: Induction of apoptosis in human MDA-MB-231 cells assessed as viable cells at 5 uM after 48 hrs by annexin V-based flow cytometry (reference value: 90.62 %); format: functional; conditions: MDA-MB-231, 48 h, read-out: Activity
# MDA-MB-231 [27] = experiment: Cell cycle arrest in human MDA-MB-231 cells assessed as accumulation at G0/G1 phase at 2.5 uM after 24 hrs by flow cytometry (reference value: 53.6 %); format: functional
# [28] = biological target: Signal transducer and activator of transcription 3 (Homo sapiens) (UniProt P40763); experiment: Inhibition of STAT3 phosphorylation at Tyr-705 in human MDA-MB-231 cells at 5 uM after 48 hrs by Western blot analysis; format: cell-based; in short: as §2
# MDA-MB-231 [29] = experiment: Induction of apoptosis in human MDA-MB-231 cells assessed as late apoptotic cells at 1 uM after 48 hrs by annexin V-based flow cytometry (reference value: 4.98 %); format: functional
# MDA-MB-231 [30] = experiment: Induction of apoptosis in human MDA-MB-231 cells assessed as early apoptotic cells at 5 uM after 48 hrs by annexin V-based flow cytometry (reference value: 4.16 %); format: functional
# MDA-MB-231 [31] = experiment: Cell cycle arrest in human MDA-MB-231 cells assessed as accumulation at S phase at 2.5 uM after 24 hrs by flow cytometry (reference value: 16.7 %); format: functional
# Chain of Signal transducer and activator of transcription 3 (Homo sapiens) (P40763 whole entry): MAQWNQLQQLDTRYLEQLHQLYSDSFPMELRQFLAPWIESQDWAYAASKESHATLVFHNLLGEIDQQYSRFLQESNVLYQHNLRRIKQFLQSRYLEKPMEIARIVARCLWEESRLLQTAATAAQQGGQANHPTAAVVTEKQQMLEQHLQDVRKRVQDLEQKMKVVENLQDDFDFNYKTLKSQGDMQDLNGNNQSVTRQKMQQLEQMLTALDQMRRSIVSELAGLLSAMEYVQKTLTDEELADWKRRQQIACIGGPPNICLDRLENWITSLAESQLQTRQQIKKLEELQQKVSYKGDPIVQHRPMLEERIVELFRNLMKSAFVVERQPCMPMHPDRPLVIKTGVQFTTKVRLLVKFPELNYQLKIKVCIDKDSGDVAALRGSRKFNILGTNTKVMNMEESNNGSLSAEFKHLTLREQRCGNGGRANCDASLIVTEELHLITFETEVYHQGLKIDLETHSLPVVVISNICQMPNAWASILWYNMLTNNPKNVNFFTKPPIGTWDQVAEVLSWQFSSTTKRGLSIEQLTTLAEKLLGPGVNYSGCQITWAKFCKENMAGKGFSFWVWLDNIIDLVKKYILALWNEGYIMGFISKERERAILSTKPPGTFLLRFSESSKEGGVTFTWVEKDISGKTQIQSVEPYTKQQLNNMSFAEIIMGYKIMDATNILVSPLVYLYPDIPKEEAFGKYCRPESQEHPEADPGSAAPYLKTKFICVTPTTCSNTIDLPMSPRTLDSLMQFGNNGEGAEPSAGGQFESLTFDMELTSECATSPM
smiles,measurement,setting,value
C[C@H](NC(=O)c1cc(Cl)ccc1O)c1ccccc1,IC50,PANC-1,8.44 µM
same,IC50,MCF7,0.9 µM
same,IC50,ASPC1,7.54 µM
same,IC50,MDA-MB-231 [1],8.88 µM
O=C(Nc1ccc2c(c1)S(=O)(=O)C=C2)c1ccncc1,IC50,MCF7,> 10 µM
same,IC50,MDA-MB-231 [1],> 10 µM
O=C(Nc1ccc2c(c1)S(=O)(=O)C=C2)c1ccnc(-c2ccccc2)c1,IC50,PANC-1,3.35 µM
same,IC50,MCF7,3.78 µM
same,IC50,ASPC1,1.3 µM
same,IC50,MDA-MB-231 [1],1.85 µM
O=C(Nc1nnc(-c2ccco2)o1)c1cc(Cl)ccc1O,IC50,PANC-1,> 10 µM
same,IC50,MCF7,> 10 µM
same,IC50,ASPC1,> 10 µM
same,IC50,MDA-MB-231 [1],> 10 µM
O=C(Nc1ccc2c(c1)S(=O)(=O)C=C2)c1cc(Cl)ccc1O,IC50,PANC-1,2.34 µM
same,IC50,MCF7,0.91 µM
same,IC50,ASPC1,1.92 µM
same,IC50,MDA-MB-231 [1],1.64 µM
O=C(Nc1ccc2c(c1)S(=O)(=O)C=C2)c1cc(-c2ccccc2)nc2ccccc12,inhibition,[2],65%
same,Activity,MDA-MB-231 [3],34.1%
same,Activity,MDA-MB-231 [4],Dose-dependent effect
same,Activity,MDA-MB-231 [5],28.53%
same,Activity,MDA-MB-231 [6],27.6%
same,Activity,MDA-MB-231 [7],25.8%
same,Activity,MDA-MB-231 [8],14.21%
same,Activity,MDA-MB-231 [9],Active
same,Activity,MDA-MB-231 [10],0.67%
same,Activity,MDA-MB-231 [11],0.14%
same,Activity,MDA-MB-231 [12],16.5%
same,IC50,PANC-1,0.26 µM
same,Activity,MDA-MB-231 [13],Active
same,Activity,MDA-MB-231 [14],26.2%
same,inhibition,[15],Active
same,Activity,MDA-MB-231 [16],Dose-dependent effect
same,Activity,MDA-MB-231 [17],51.5%
same,IC50,MCF7,0.1 µM
same,Activity,MDA-MB-231 [18],13.32%
same,Activity,Mus musculus,Non-toxic
same,Activity,MDA-MB-231 [19],9.31%
same,Activity,MDA-MB-231 [20],27.5%
same,IC50,ASPC1,1.25 µM
same,inhibition,[21],Active
same,Activity,MDA-MB-231 [22],0.32%
same,IC50,MDA-MB-231 [1],0.29 µM
same,viability at 1 µM,MDA-MB-231 [23],80.8%
same,inhibition,[24],Active
same,viability at 2.5 µM,MDA-MB-231 [25],57.8%
same,viability at 5 µM,MDA-MB-231 [26],19.5%
same,Activity,MDA-MB-231 [27],43.7%
same,inhibition,[28],Active
same,Activity,MDA-MB-231 [29],9.26%
same,Activity,MDA-MB-231 [30],66.12%
same,Activity,MDA-MB-231 [31],21.9%
N#CCC(=O)Nc1ccc2c(c1)S(=O)(=O)C=C2,IC50,MCF7,> 10 µM
same,IC50,MDA-MB-231 [1],> 10 µM
O=C(Nc1ccc2c(c1)S(=O)(=O)C=C2)c1ccnc2ccccc12,IC50,PANC-1,7.92 µM
same,IC50,MCF7,2.97 µM
same,IC50,ASPC1,6.97 µM
same,IC50,MDA-MB-231 [1],6.21 µM
O=C(Nc1ccc2c(c1)S(=O)(=O)C=C2)c1c2ccccc2nc2ccccc12,IC50,PANC-1,> 10 µM
same,IC50,MCF7,> 10 µM
same,IC50,ASPC1,> 10 µM
same,IC50,MDA-MB-231 [1],> 10 µM
O=C(Nc1ccc2c(c1)S(=O)(=O)C=C2)c1cc(-c2ccccc2)nc(-c2ccccc2)c1,IC50,PANC-1,0.31 µM
same,IC50,MCF7,0.65 µM
same,IC50,ASPC1,0.12 µM
same,IC50,MDA-MB-231 [1],0.45 µM
C[C@H](NC(=O)c1cc(-c2ccccc2)nc2ccccc12)c1ccccc1,IC50,PANC-1,> 10 µM
same,IC50,MCF7,2.24 µM
same,IC50,ASPC1,> 10 µM
same,IC50,MDA-MB-231 [1],86 µM
N#C/C(=C\c1cccc(Br)n1)C(=O)Nc1ccc2c(c1)S(=O)(=O)C=C2,IC50,PANC-1,1.64 µM
same,IC50,MCF7,3.31 µM
same,IC50,ASPC1,1.54 µM
same,IC50,MDA-MB-231 [1],1.53 µM
